Reference: ChEMBL document CHEMBL3808295, “Discovery of enantioselectivity of urea inhibitors of soluble epoxide hydrolase” (Eur J Med Chem, 2016)

Assays:
[1] = target: T1, Epoxide hydrolase 1 (Homo sapiens) (UniProt P07099); experiment: Inhibition of microsomal epoxide hydrolase in pooled human liver microsomes assessed as enzyme activity using styrene oxide as substrate at 10 uM incubated for 10 mins by UV-HPLC analysis relative to control; set-up: scale not given: the % may be the effect or the level left
T1 sequence (whole entry): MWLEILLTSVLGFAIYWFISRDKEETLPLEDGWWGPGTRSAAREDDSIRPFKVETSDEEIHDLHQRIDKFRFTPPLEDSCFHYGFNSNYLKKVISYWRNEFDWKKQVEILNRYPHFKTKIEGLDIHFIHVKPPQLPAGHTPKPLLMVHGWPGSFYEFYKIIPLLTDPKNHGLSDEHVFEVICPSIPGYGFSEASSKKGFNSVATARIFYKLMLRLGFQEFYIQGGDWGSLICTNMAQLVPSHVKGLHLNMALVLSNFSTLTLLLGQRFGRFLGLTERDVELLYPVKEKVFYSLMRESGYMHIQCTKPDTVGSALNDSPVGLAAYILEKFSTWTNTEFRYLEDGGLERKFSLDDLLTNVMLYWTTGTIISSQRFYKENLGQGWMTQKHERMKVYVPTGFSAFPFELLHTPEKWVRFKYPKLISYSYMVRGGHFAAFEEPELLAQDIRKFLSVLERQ
In short: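 Pooled human liver microsomes (0.2 mg/mL) incubated with styrene oxide (25 μM) and 10 μM test compound in 0.1 M Tris-HCl pH 9.0 at 37°C for 10 min; quenched with n-hexane, centrifuged, supernatant analysed by UV-HPLC (C18, 30°C, 40% methanol). Activity from styrene glycol formed, as percentage of control; valpromide positive control.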

[2] = target: T2, Bifunctional epoxide hydrolase 2 (Homo sapiens, UniProt P34913); experiment: Inhibition of soluble epoxide hydrolase (unknown origin) using 14,15-EET as substrate incubated for 20 mins by LC-MS/MS analysis
T2 sequence (P34913 whole entry): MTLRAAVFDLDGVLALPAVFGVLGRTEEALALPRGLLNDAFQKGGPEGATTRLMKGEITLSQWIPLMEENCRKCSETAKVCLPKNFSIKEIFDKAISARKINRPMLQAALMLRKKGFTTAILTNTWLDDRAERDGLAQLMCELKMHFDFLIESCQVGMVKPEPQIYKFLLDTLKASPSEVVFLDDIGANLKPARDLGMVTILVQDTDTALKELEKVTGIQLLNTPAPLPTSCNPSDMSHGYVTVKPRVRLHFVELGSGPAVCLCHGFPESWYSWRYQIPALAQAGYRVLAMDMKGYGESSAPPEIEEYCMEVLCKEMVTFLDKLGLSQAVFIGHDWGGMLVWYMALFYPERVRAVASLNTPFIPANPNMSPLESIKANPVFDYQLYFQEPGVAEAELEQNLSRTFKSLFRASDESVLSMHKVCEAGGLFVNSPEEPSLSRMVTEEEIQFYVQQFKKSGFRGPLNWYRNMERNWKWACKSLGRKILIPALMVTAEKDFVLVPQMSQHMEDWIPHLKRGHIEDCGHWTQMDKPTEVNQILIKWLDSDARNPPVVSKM

Compound | Activity [1] | IC50 [2]
O=C(NCCCc1ccccc1)N[C@H](CO)c1ccccc1 | 107% | 20000 nM
C[C@H](NC(=O)NCCCc1ccccc1)C1CCCCC1 | 99.4% | 182 nM
O=C(NCCCc1ccccc1)N[C@H]1CCCc2ccccc21 | 106% | 13 nM
O=C(NCCCc1ccccc1)N[C@@H]1CCc2ccccc21 | 110% | 22 nM
C[C@@H](NC(=O)NCCCc1ccccc1)c1cccc2ccccc12 | 98.7% | 364 nM
CC[C@H](C)NC(=O)NCCCc1ccccc1 | 101% | 63 nM
C[C@H](NC(=O)NCCCc1ccccc1)c1ccccc1 | 84.6% | 44 nM
CCC(C)NC(=O)NCCCc1ccccc1 (racemic) | 102% | 650 nM
C[C@@H](NC(=O)NCCCc1ccccc1)C1CCCCC1 | 103% | 302 nM
O=C(NCCCc1ccccc1)N[C@@H]1CCCc2ccccc21 | 106% | 13 nM
O=C(NCCCc1ccccc1)N1CCC[C@H]1c1ccccc1 | 99.8% | 332 nM
C[C@@H](NC(=O)NCCCc1ccccc1)c1ccccc1 | 102% | 1730 nM
O=C(NCCCc1ccccc1)N[C@@H](CO)c1ccccc1 | 102% | 2740 nM
O=C(NCCCc1ccccc1)N1CCC[C@@H]1c1ccccc1 | 101% | 1510 nM
O=C(NCCCc1ccccc1)N[C@H]1CCc2ccccc21 | 112% | 65 nM
O=C(NCCCc1ccccc1)NCc1ccccc1 | 105% | 3260 nM
CC[C@H](NC(=O)NCCCc1ccccc1)c1ccccc1 | 106% | 36 nM
C[C@@H](NC(=O)NCCCc1ccc(S(N)(=O)=O)cc1)c1ccccc1 | 101% | 2030 nM
CC[C@@H](NC(=O)NCCCc1ccccc1)c1ccccc1 | 103% | 4500 nM
C[C@H](NC(=O)NCCCc1ccc(S(N)(=O)=O)cc1)c1ccccc1 | 99.9% | 22 nM
CCCC(CCC)C(N)=O | 50.9% | –
C[C@H](NC(=O)NCCCc1ccccc1)c1cccc2ccccc12 | 102% | 43 nM
